Cl transport mod = modulators of human KCC2 chloride dependent transport. AID 1456. B-score of Tl+ flux slope (higher = more flux/activation; lower = inhibition) at 10 µM. hit rate 2.2% among 190,000. Q9H2X9. KCC2 cells, thallium flux FluoZin-2 fluorescence;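 active means thallium flux slope and its plate-corrected score both differing from the plate sample mean at a set confidence after two filtering rounds, in either direction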;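 further: slope of fluorescence scaled to starting intensity during 10 to 20 s after thallium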
KCNK9 inh = inhibitors of human KCNK9 two-pore domain potassium channel | Q9NPC2 | HEK293 KCNK9, FluxOR thallium flux fluorescence; active compounds read low | B-score at 10 µM | hit rate 1.2% among 310,000;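 active means ratio B-score over 3 SD below the library mean, with starting fluorescence within 5 SD of its mean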;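 further: negative B-score means less thallium flux so channel inhibition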
Target sequence (Q9NPC2 whole entry, looked up, the tested form may be a part): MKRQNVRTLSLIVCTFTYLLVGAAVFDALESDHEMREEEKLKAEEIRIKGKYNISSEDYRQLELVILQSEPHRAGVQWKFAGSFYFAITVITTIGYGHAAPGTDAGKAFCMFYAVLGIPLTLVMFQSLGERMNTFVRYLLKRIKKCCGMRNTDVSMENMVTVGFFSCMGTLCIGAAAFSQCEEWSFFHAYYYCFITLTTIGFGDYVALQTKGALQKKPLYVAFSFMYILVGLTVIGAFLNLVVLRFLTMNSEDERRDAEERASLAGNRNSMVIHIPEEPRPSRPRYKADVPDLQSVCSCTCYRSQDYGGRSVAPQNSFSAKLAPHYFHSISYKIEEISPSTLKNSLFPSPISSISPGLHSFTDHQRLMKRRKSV
KCNK3 block = human KCNK3 channel inhibition, primary screen; O14649; CHO-KCNK3 thallium flux, FluxOR fluorescence; active compounds read low; B-score at 10 µM; hit rate 0.84% among 340,000; AID 602410;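 active means B-score under library mean minus 4 SD, starting fluorescence ratio at most library mean plus 5 SD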;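 further: more negative B-score means stronger inhibition of thallium flux through KCNK3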
Target sequence (O14649 whole entry, looked up): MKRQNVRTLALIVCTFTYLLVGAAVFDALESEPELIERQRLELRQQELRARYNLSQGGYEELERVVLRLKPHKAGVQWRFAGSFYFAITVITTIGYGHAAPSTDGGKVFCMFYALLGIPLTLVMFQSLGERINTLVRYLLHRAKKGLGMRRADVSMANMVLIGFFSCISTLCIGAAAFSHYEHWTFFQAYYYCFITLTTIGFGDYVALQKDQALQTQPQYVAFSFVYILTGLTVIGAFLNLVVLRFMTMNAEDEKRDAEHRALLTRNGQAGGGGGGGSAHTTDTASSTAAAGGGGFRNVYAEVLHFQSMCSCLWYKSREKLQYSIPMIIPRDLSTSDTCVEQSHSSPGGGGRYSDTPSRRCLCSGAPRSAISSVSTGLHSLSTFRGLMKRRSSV
KCNQ1 pot = potentiators or activators of human KCNQ1 potassium channel. P51787. CHO-K1 KCNQ1, thallium flux FluxOR fluorescence; active compounds read high. B-score at 10 µM. hit rate 0.35% among 310,000;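 active means fluorescence ratio B-score, a plate-corrected score, at least three library SD, with initial intensity B-score within 5 SD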
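Assay system: CHO-K1 cells stably expressing KCNQ1. Medium: assay buffer for compound exposure, DMSO matched across wells. Timing: 37 °C overnight plating, 90-min dark dye load, 20-min compound pretreatment. Signal: kinetic FluxOR fluorescence, 10 s baseline plus 110 s post-stimulus.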
KCNQ1 inh = blocks the human KCNQ1 potassium channel; hit rate 1.3% among 310,000; CHO-K1 KCNQ1, FluxOR thallium flux fluorescence; active compounds read high; B-score at 10 µM;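 active means compounds whose thallium flux B-score, printed positive for inhibition, exceeds three library SD while starting fluorescence stays within three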;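 further: channel opened by potassium depolarization with thallium stimulus after 20 min compound exposure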
hERG rescue = shields human hERG channel from block by proarrhythmic agents; Q12809; CHO-hERG, FluxOR thallium flux, dofetilide IC70 present; activation (rescue from dofetilide block), less the hit threshold, % at 10 µM; hit rate 0.51% among 310,000; AID 1511;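 active means activation above the mean of controls blocked by dofetilide plus 5 SD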;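 further: thallium influx through hERG after potassium depolarization seen as dye fluorescence rise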
KCC2 secondary = KCC2 (human) modulation, secondary assay; shares compounds with Cl transport mod; HEK293-KCC2, thallium flux, FluoZin2 fluorescence; active compounds read high; normalised thallium flux (F/F0 slope) at 10 µM; hit rate 15% among 3,700; AID 1713;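 active means thallium flux slope above the same plate's solvent-only control mean plus 3 SD; inconclusive means the two replicate wells disagree; inactive means no significant difference from solvent-only control wells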
KCC2 bumet counter = bumetanide-insensitive thallium flux in KCC2 cells with ouabain, counter-screen | shares compounds with Cl transport mod | HEK293-KCC2 + bumetanide/ouabain, thallium flux FluoZin2; active compounds read high | normalized thallium flux at 10 µM | hit rate 49% among 3,700;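 active means thallium entry rate above the same plate's blocked-transporter control wells by more than 3 SD; inconclusive means the two repeat wells disagree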;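 further: raw slope of fluorescence over initial fluorescence between 10 and 20 s after thallium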
KCC2 secondary2 = KCC2 (human) modulation, second secondary assay; shares compounds with Cl transport mod; HEK293-KCC2, thallium flux FluoZin2 fluorescence; actives lie on both sides; F/F0 rise rate, 10–20 s post-thallium; normalized thallium flux at 10 µM; hit rate 23% among 3,700;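 active means thallium flux slope more than 3 SD above or below the plate's solvent-only control mean, mostly below; inconclusive means the two repeat wells disagreed; inactive means no significant shift from solvent-only controls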;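 further: raw slope with 0.1% DMSO as baseline and bumetanide as block control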
HEK counter1 = acts in parental HEK cells, KCC2 counter-screen. thallium flux rate (normalised fluorescence) at 10 µM. hit rate 46% among 3,700. HEK293 parental cells, thallium flux FluoZin2, ouabain; baseline-ratio fluorescence slope, 10–20 s after thallium. shares compounds with Cl transport mod. AID 1716;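 active means thallium flux rate significantly above the same plate's solvent-only control wells, beyond their mean plus 3 SD; inconclusive means the two replicate wells gave conflicting results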
KCC2 retest ouab = confirmation of human KCC2 modulators with ouabain; HEK293-KCC2, thallium flux FluoZin2 fluorescence; bidirectional: low = inhibitor, high = activator; hit rate 48% among 3,700; raw Tl+ flux slope (below DMSO = inhibition, above = activation) at 10 µM; shares compounds with Cl transport mod;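 active means thallium flux slope beyond 3 SD from same-plate DMSO control mean in most replicates, usually higher, sometimes lower; inconclusive means repeat tests gave conflicting results; inactive means no significant difference from controls in most replicates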;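 further: slope of initial-normalized fluorescence between seconds 10 and 20 after thallium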
HEK counter2 = parental HEK flux effect, counter-screen 2; HEK293 parental, thallium flux FluoZin-2 fluorescence slope; shares compounds with Cl transport mod; hit rate 33% among 3,700; thallium flux slope at 10 µM;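 active means thallium flux slope above the same plate's solvent-control mean plus 3 SD in both duplicate wells; inconclusive means duplicate wells that disagreed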;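 further: run without ouabain in cells lacking the KCC2 cotransporter; slope of fluorescence scaled to its starting value between 10 and 20 s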
* = called active by the depositor; i = inactive; u = inconclusive; x = no result shown. Rows were chosen to be rich in hits. Some 4.1% of all compounds tested hit in one or more screens of this group.

SMILES | Cl transport mod | KCNK9 inh | KCNK3 block | KCNQ1 pot | KCNQ1 inh | hERG rescue | KCC2 secondary | KCC2 bumet counter | KCC2 secondary2 | HEK counter1 | KCC2 retest ouab | HEK counter2
CCOC(=O)c1c(C)nc2c(c1-c1ccc(Cl)cc1)C(=O)CC(C)(C)C2 | -2.2 | i | i | i | i | -18 | x | x | x | x | x | x
Cc1ccccc1C(=O)N1CCN(C(c2ccccc2)c2ccccc2)CC1 | x | i | i | i | i | -9 | x | x | x | x | x | x
Cc1cc(C)n(CC(=O)c2ccccc2)c(=O)c1C#N | -0.42 | i | i | i | i | -6 | 0.015 | 0.0048 | 0.028 | 0.0076 | 0.017 | 0.01
COc1ccc(CN(C(=O)c2ccc(-c3ccccc3)[nH]2)C(C(=O)NC(C)(C)C)c2ccncc2)cc1 (stereo not given) | -4.9* | i | i | i | i | -3 | 0.0085 | 0.0072 | u | 0.0073 | 0.016* | 0.01
N=C1C(c2nc3ccccc3s2)=C(O)CN1Cc1ccco1 | 3.6* | i | i | i | i | -5 | 0.0062 | u | 0.029 | 0.0075 | 0.018 | 0.011
Brc1ccc(-c2csc(Nc3nc(-c4ccc(Br)cc4)cs3)n2)cc1 | 19* | i | i | i | i | -7 | 0.01 | 0.025* | 0.035 | 0.014* | 0.027 | 0.012*
O=C(O)CCn1c(SCc2cccc3ccccc23)nc2ccccc21 | -8.7* | i | i | i | i | -12 | u | 0.0065 | 0.022* | 0.0066 | 0.016* | 0.0097
Cc1nc(SCC(=O)Nc2c(C)nn(C)c2C)c2cnn(-c3ccccc3)c2n1 | -6.8* | i | i | i | i | -10 | 0.0069 | 0.0064 | 0.027 | 0.0064 | 0.02 | 0.0093
O=C(CSc1ncnc2c1oc1ccccc12)N1CCCc2ccccc21 | x | i | i | i | i | -4 | 0.0065 | 0.0053 | 0.029 | 0.0056 | 0.016* | 0.0098
Cc1ccc(C(=O)CSc2nnc(-c3ccco3)n2C)cc1 | -4.7* | i | i | i | i | -8 | 0.0058* | 0.0059 | 0.031 | 0.0075 | 0.015* | 0.01
CCCN1Cc2cccc(C(=O)Nc3ccc(C)cc3)c2C1=O | x | i | i | i | i | -11 | 0.0058 | 0.0043 | 0.028 | 0.0073 | 0.018 | 0.0099
Cc1ccc(C)c(N=Nc2ccc(O)c3ncccc23)c1 | 13* | i | i | i | i | -6 | u | 0.012* | 0.032 | 0.01* | 0.032* | u
Cc1ccc(C(=O)CSc2ncnc3sc4c(c23)CCCC4)cc1 | 5.3* | i | i | i | i | -9 | 0.014* | 0.033* | 0.032 | 0.026* | 0.03* | u
S=c1[nH]nc(COc2ccc(Cl)cc2)n1C1CCCCC1 | 2.5* | i | i | i | i | -2 | 0.0052 | 0.015* | 0.033 | 0.012* | u | 0.015*
NC(=O)SCC(=O)Nc1ccc(Cl)cc1 | 0.8 | i | i | i | i | -7 | x | x | x | x | x | x
O=C(Nc1ccccc1C(=O)N/N=C/c1ccco1)c1ccc(Cl)cc1 | 11* | i | i | i | i | -3 | 0.0075 | 0.037* | 0.034 | 0.014* | 0.029* | 0.015*
COc1ccc(-c2oc3ccc(-c4cc(OC)c(OC)c(OC)c4)cc3c2C#Cc2ccccn2)cc1 | x | x | i | x | x | x | x | x | x | x | x | x
C=CCn1c(Cc2cccs2)nnc1SCC(=O)c1ccc2ccccc2c1 | -5.9* | i | i | i | i | -13 | 0.0091 | u | 0.027* | 0.0065 | 0.014* | 0.01
COCCNC(=S)N/N=C(\C)c1ccc2cc(OC)ccc2c1 | 11* | i | i | i | i | 1 | 0.0076 | 0.035* | 0.033 | 0.014* | 0.032* | 0.011
O=C1C=CC(=Nc2ccc3c(c2)Cc2ccccc2-3)O1 | x | x | i | x | x | x | x | x | x | x | x | x
CCOC(=O)COc1ccc(/C=C2\NC(=S)N(CC)C2=O)cc1 | -6.2* | i | i | i | i | -6 | 0.0068 | 0.011* | 0.029 | 0.0066 | 0.014* | 0.01
Cc1ccccc1OCc1nnc(SCC(=O)NCc2ccccc2)n1C | -0.45 | i | i | i | i | -7 | x | x | x | x | x | x
CC(C)(C)OC(=O)C[C@H]1C/C=C\C[C@@H](CC(=O)N(CCO)Cc2ccccc2)C(=O)N[C@@H](Cc2ccccc2)COC1=O | x | x | i | x | x | x | x | x | x | x | x | x
COC(=O)c1c(NC(=O)CN(C)CC(=O)Nc2ccc(C)cc2)sc2c1CCC(C)C2 (stereo not given) | x | x | i | x | x | x | x | x | x | x | x | x
COc1ccc2c(C)cc(=S)[nH]c2c1 | 8* | i | i | i | i | -8 | 0.017 | 0.015* | 0.03 | 0.013* | 0.019 | 0.014*
SMILES | Cl transport mod | KCNK9 inh | KCNK3 block | KCNQ1 pot | KCNQ1 inh | hERG rescue | KCC2 secondary | KCC2 bumet counter | KCC2 secondary2 | HEK counter1 | KCC2 retest ouab | HEK counter2
CCN(CC)Cc1c(O)ccc2c(C)c(CC(=O)OC)c(=O)oc12 | x | i | i | i | i | -8 | 0.0073 | u | 0.033 | 0.0077 | 0.019 | 0.012
COc1ccc2c(c1)O[C@@H](c1cccc(C(F)(F)F)c1)[C@H](O)C2=O | 8.8* | i | i | i | i | -3 | 0.0078 | 0.0093* | 0.031 | 0.011* | u | u
C[C@@H]1CN([C@H](C)CO)C(=O)c2cccc(NS(=O)(=O)c3ccccc3)c2O[C@H]1CN(C)C | x | x | i | x | x | x | x | x | x | x | x | x
CNC(=S)N/N=C(\C)c1cccc(C(F)(F)F)c1 | 4.2* | i | i | i | i | -4 | u | 0.033* | 0.036 | 0.013* | u | 0.012*
CC(=O)c1cccc(NC(=S)NC(=O)Cc2ccccc2)c1 | 6.2* | i | i | i | i | -8 | 0.0079 | 0.0091* | u | 0.01* | 0.02 | u
Cc1ccc(N(CN2CCCC2=O)C(=O)c2ccc(C)c(C)c2)cc1 | x | i | i | i | i | -9 | x | x | x | x | x | x
CN(C)CC(O)COc1cccc(OCC(O)CN(C)C)c1 (stereo not given) | x | i | i | i | i | -5 | 0.0075 | 0.0044 | 0.031 | 0.0079 | 0.02 | 0.01
COc1ccc(-c2c[n+]3c(n2-c2ccccc2)CCCCC3)cc1 | -0.39 | i | i | i | i | -18 | x | x | x | x | x | x
